Measurements of several laboratories.
Lines come from different studies, so protocols differ. pIC50: −log10 of the molar value.
LATS2: Serine/threonine-protein kinase LATS2 (LATS2, Homo sapiens, UniProt Q9NRM7)
AKR1B1: Aldo-keto reductase family 1 member B1 (AKR1B1, Homo sapiens, UniProt P15121)
LCK: Tyrosine-protein kinase Lck (LCK, Homo sapiens, UniProt P06239)

Cc1cc(-c2ccnc3[nH]cc(F)c23)cc(F)c1[C@@]1(O)[C@H](C)CN(C(=O)CN)C[C@@H]1C — pIC50 (LATS2; enzyme activity; inhibitor; radiometric): 8.59
COc1cc(/C=N/NC(=S)NN=Cc2cccs2)ccc1Oc1ccnc2cc(Cl)ccc12 — pIC50 (AKR1B1; enzyme activity; inhibitor; absorbance): 4.71
OC1(c2ccc(-c3ccnc4[nH]cc(F)c34)cc2)CCNC1 (stereo not drawn) — pIC50 (LATS2; enzyme activity; inhibitor; radiometric): 8.08
Cc1cc(-c2cc(O)ccc2Cl)cc2nnc(Nc3ccc(OCCN4CCCC4)cc3)nc12 — pIC50 (LCK; cell-free assay): 9.53
Cc1cn([C@H]2C[C@H](OP(=O)(O)OC[C@H]3O[C@@H](n4cc(C)c(=O)[nH]c4=O)C[C@@H]3O)[C@@H](COP(=O)(O)OP(=O)(O)O)O2)c(=O)[nH]c1=O — pIC50 (dgt (Salmonella enterica, UniProt A0A5H6DAK1); enzyme activity; inhibitor): 4.71
COc1cc(/C=N/NC(=S)NN=Cc2ccc([N+](=O)[O-])o2)ccc1Oc1ccnc2cc(Cl)ccc12 — pIC50 (AKR1B1; enzyme activity; inhibitor; absorbance): 5.11
O=C(NC1CCC2(CCCC2)CC1)c1ccc(-c2ccccc2)cc1 — pIC50 (Transient receptor potential cation channel subfamily M member 8 (TRPM8, Homo sapiens, UniProt Q7Z2W7); ion current; patch clamp): 6.97
CC1CNCCC1(O)c1ccc(-c2ccnc3[nH]cc(F)c23)cc1 (stereo not drawn) — pIC50 (LATS2; enzyme activity; inhibitor; radiometric): 8.25
COc1cc(/C=N/NC(=S)N/N=C/c2ccc(Br)cc2)ccc1Oc1ccnc2cc(Cl)ccc12 — pIC50 (AKR1B1; enzyme activity; inhibitor; absorbance): 5.05
C[C@@H]1CNC[C@H](C)[C@@]1(O)c1ccc(-c2ccnc3[nH]cc(F)c23)cc1 — pIC50 (LATS2; enzyme activity; inhibitor; radiometric): 8.06
Clc1ccc(Nc2ccncc2)cc1Cl — pIC50 (Endonuclease 8-like 1 (NEIL1, Homo sapiens, UniProt Q96FI4); enzyme activity; inhibitor): < 4.00
COc1c(Cl)cccc1Nc1c(-c2ccncc2OC[C@@H]2COCCO2)[nH]c2c1C(=O)NCC2 — pIC50 (LCK; enzyme activity; inhibitor; TR-FRET): 5.95
Cc1cc2c(cc1C)N[C@H](c1ccccc1)[C@@H](O)C(=O)N2 — pIC50 (Tyrosine-protein kinase JAK2 (JAK2, Homo sapiens, UniProt O60674); enzyme activity; inhibitor; ELISA): 6.46
COc1cc(/C=N/NC(=S)N/N=C/c2ccc(C=O)cc2)ccc1Oc1ccnc2cc(Cl)ccc12 — pIC50 (AKR1B1; enzyme activity; inhibitor; absorbance): 4.89
O=C(O[C@@H]1[C@@H](O)[C@H](Oc2cc(O)c3c(c2)O[C@H](c2ccccc2)CC3=O)O[C@@H]2COC(=O)c3cc(O)c(O)c(O)c3-c3c(cc(O)c(O)c3O)C(=O)O[C@@H]12)c1cc(O)c(O)c(O)c1 — pIC50 (Thioredoxin domain-containing protein 5 (TXNDC5, Homo sapiens, UniProt Q8NBS9); enzyme activity; inhibitor; fluorescence): 5.41
